Results on three compounds are retold here after PMC3641321 (Blood Cancer Journal, 2013).

SMILES strings stand for the structures. Values joined by “and” are separate entries in the source; they are usually repeats but may differ in a detail not shown here. Equal values may be shown once. “Also recorded” adds a separate entry of the source. Marks after values point to notes of the source that are not given here.

The target of one series is TEL-JAK1 (Homo sapiens, UniProt P23458+P41212). Nature of the series: AlphaScreen SureFire pSTAT5 assay, Ba/F3 TEL-JAK1. It is filed as cell-based. (In Alpha technology, singlet oxygen from a donor bead excites a nearby acceptor bead.)
TEL-JAK1, sequence (P23458 875-1154 limits assumed, one chain of several): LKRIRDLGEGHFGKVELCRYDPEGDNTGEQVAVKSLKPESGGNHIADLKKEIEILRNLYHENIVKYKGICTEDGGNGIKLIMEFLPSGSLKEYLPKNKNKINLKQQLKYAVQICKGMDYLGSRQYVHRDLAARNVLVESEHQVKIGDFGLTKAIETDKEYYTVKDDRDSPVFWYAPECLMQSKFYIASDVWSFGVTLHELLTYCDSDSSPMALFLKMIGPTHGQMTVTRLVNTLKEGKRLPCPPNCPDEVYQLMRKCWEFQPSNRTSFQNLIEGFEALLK
The target in the next series is TEL-JAK2 (Homo sapiens, UniProt O60674+P41212). Nature of the series: AlphaScreen SureFire pSTAT5 assay, Ba/F3 TEL-JAK2. It is filed as cell-based.
TEL-JAK2, sequence (O60674 840-1132 limits assumed, one chain of several): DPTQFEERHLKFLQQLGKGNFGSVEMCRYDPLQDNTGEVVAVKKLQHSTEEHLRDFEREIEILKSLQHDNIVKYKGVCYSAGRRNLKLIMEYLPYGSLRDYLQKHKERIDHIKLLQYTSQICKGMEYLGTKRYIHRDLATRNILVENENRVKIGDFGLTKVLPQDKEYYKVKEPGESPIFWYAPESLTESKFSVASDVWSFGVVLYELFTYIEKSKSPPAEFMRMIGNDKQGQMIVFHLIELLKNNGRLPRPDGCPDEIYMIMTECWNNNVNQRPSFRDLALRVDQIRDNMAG
In the next series the target is TEL-JAK3 (Homo sapiens, UniProt P41212+P52333). Nature of the series: AlphaScreen SureFire pSTAT5 assay, Ba/F3 TEL-JAK3. It is filed as cell-based.
The target of series [1] is T1, JAK2V617F (Homo sapiens, UniProt O60674, V617F). Put plainly: AlphaScreen SureFire pSTAT5 assay, Ba/F3-JAK2V617F. It is filed as cell-based.
T1 sequence (O60674 whole entry V617F): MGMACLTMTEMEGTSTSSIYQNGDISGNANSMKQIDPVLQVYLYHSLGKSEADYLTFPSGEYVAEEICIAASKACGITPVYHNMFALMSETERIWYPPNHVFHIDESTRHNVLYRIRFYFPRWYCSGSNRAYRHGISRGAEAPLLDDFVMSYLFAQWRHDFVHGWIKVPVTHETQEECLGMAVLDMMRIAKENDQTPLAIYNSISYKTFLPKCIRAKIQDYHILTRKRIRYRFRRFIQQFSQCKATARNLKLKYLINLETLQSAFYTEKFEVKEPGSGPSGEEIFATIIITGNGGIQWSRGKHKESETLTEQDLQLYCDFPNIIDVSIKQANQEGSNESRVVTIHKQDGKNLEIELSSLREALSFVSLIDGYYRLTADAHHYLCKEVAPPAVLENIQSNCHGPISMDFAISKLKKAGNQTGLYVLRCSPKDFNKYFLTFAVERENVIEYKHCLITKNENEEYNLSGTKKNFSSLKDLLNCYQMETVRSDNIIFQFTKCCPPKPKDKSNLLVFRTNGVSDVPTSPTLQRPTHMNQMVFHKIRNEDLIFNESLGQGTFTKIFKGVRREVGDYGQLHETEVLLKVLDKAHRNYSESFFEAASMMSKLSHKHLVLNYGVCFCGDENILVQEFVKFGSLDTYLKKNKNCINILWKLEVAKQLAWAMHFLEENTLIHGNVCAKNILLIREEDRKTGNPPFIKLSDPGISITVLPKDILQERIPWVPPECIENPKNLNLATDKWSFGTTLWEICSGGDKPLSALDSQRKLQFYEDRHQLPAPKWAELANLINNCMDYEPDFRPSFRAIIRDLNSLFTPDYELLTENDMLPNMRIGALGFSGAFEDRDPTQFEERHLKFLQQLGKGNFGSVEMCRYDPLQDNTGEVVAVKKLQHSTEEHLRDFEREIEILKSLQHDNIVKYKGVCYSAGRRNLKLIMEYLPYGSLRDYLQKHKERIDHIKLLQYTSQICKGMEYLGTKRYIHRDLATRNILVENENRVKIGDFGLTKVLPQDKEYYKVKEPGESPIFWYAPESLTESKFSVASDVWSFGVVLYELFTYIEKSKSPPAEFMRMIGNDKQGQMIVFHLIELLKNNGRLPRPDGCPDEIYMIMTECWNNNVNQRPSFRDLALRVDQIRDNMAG
In series [2] the target is IL-3-activated wild-type JAK2 (Homo sapiens, UniProt O60674). Put plainly: AlphaScreen SureFire pSTAT5 assay, IL-3-stimulated Ba/F3 wild-type JAK2. Format: cell-based.
IL-3-activated wild-type JAK2, sequence (O60674 whole entry): as the sequence (O60674 whole entry V617F) above, with F617V counted along it
For series [3], the system named is Ba/F3 cells expressing JAK2V617F. Put plainly: MTS cell proliferation assay, Ba/F3 JAK2V617F. It is filed as cell-based, murine. To be noted: Mus musculus, BaF3, 72 h, read-out: Cell proliferation assay V617F IC50±s.d.
The target in series [4] is T2, JAK2 (Homo sapiens, UniProt O60674). Nature of the series: JAK LanthaScreen Kinase Assay. To be noted: Biochemical measurement of JAK inhibition, JAK2 IC50±s.d., Table 1. For orientation: Time-resolved FRET reads energy transfer from a long-lived donor to a nearby acceptor.
T2 sequence (O60674 whole entry): as the sequence (O60674 whole entry V617F) above, with F617V counted along it
Another series has as its target T3, JAK3 (Homo sapiens, UniProt P52333).
T3 sequence (P52333 1-1124): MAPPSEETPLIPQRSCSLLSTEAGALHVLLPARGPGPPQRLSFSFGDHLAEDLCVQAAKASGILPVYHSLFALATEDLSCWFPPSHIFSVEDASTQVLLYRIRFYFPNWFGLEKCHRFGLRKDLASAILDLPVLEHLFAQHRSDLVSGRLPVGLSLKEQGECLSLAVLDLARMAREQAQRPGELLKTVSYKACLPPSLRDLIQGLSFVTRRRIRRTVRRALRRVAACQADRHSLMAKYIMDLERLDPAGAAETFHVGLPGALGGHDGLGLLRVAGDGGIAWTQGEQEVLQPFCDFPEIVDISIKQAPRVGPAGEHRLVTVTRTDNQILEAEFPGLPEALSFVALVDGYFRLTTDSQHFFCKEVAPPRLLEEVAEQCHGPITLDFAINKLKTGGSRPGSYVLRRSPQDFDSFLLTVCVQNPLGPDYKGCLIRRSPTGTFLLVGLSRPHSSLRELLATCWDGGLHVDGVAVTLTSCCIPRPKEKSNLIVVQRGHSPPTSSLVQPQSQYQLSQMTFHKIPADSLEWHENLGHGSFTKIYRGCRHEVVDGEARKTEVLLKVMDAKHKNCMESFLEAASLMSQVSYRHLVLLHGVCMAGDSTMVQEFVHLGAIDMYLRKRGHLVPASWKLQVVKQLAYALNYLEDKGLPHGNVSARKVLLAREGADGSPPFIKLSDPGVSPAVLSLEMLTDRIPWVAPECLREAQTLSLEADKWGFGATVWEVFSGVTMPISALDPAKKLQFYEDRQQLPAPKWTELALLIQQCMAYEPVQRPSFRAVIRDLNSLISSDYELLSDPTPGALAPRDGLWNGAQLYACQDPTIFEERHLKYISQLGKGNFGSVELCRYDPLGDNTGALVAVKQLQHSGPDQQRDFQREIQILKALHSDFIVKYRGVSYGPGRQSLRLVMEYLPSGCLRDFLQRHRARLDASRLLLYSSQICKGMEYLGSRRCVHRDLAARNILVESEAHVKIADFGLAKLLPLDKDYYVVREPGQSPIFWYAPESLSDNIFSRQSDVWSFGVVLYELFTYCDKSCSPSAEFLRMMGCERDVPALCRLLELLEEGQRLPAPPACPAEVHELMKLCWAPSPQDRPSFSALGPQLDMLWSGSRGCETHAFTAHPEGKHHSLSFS
Put plainly: JAK LanthaScreen Kinase Assay. As to conditions: second-tier biochemical / LanthaScreen assay.

The target of the next series is JAK3/JAK1 heterodimer (Homo sapiens, UniProt P23458+P52333). Nature of the series: Cellomics pSTAT5 assay, IL-2-stimulated NK-92 cells. It is filed as cell-based. An outline of the steps:
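NK-92 cells were kept overnight in MEM Alpha with 0.3% FBS and 0.3% horse serum, then plated with DMSO or a 10-point 1:3 dilution series (20 to 0.001 μM) for 10 min. IL-2 (0.5 μg/ml) was then added for 20 min. Cells were fixed, stained for pSTAT5 (pY694) with Alexa Fluor 647 and Hoechst, and imaged. IC50 came from a four-parameter logistic fit.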

Series [5] relates to cytotoxic T-cells, CD3+CD8a+. Put plainly: 14-day rat immunotoxicology, flow cytometry. Format: in vivo, Sprague-Dawley rats. To be noted: for Change in cytotoxic T-cells, CD3+CD8a+, peripheral blood / Change in cytotoxic T-cells, CD3+CD8a+, spleen: gavage, Compound 1 15 mg/kg, Compound 2 (LY2784544) 30 mg/kg; for Percentage of T-cytotoxic cells (peripheral blood and splenic): pharmacologically active exposures, result in words.

The target of series [6] is T2, JAK2. Nature of the series: Cellomics pSTAT5 assay, EPO-stimulated TF-1 cells. It is filed as cell-based. An outline of the steps:
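TF-1 cells were starved overnight in RPMI with 0.6% FBS, then plated at 2 × 10^5 cells/well with DMSO or a 10-point 1:3 dilution series (20 to 0.001 μM). After 10 min, erythropoietin (1.6 units/ml) was added for 20 min. Cells were fixed, stained with anti-pSTAT5 (pY694) Alexa Fluor 647 and Hoechst, and imaged. IC50 came from a four-parameter logistic fit.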

In series [7] the test system is Ba/F3 cells expressing JAK2V617F. Nature of the series: Caspase-Glo 3/7 apoptosis assay. Format: cell-based, murine. As to conditions: Mus musculus, BaF3, 18 h, read-out: Induction of apoptosis EC50 (Caspase3/7-glo).
For series [8], the system named is JAK2V617F signaling in Ba/F3-JAK2V617F-GFP ascitic tumor cells. Put plainly: In vivo target inhibition, pSTAT5 in mouse ascitic tumor model. Details: species or system SCID mice. An outline of the steps: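 Ascitic tumors were grown in CB17 SCID mice for 7 days after intraperitoneal implantation of 1 × 10^7 Ba/F3-JAK2V617F-GFP cells. A single oral gavage dose (2.5–80.0 mg/kg, six animals/group) was given and tumor cells were collected 30 min later. For time courses, 20, 40 or 80 mg/kg was given with collection at 0.25–6.0 h. Cells were fixed, stained 2 h for pSTAT5 (pY694), and analysed by flow cytometry. Statistics used ANOVA with Dunnett's test and a four-parameter logistic fit.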

In series [9] the test system is Ba/F3-JAK2V617F-GFP tumor burden. Nature of the series: 14-day in vivo efficacy, JAK2V617F-induced mouse MPN model. Details: species or system SCID mice. The procedure, abridged: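 SCID mice received 1 × 10^7 Ba/F3-JAK2V617F-GFP cells intravenously (six mice/group). Twice-daily oral gavage at 2.5–80.0 mg/kg started 7 days after infusion and ran 14 days. Endpoints were complete blood counts from cardiac puncture, spleen weight, and FACS of splenocytes for total number and percentage of GFP-positive cells. Dunnett's test at α=0.05.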

Series [10] deals with Ba/F3-JAK2V617F-GFP tumor cells, erythroid progenitors, peripheral blood counts. Put plainly: 8-day mouse hematologic disease model, hematopoiesis. As to conditions: result in words. It is filed as in vivo, SCID mice. The procedure, abridged:
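This was an 8-day version of the intravenous Ba/F3-JAK2V617F-GFP SCID mouse model. Dosing at 5, 20, 40 or 80 mg/kg began one day before tumor cell infusion and continued twice daily for 8 days. Splenocytes were analysed by FACS for GFP-positive tumor cells and for erythroid progenitors stained with Ter119-APC and CD71-PE, with 7-AAD excluding nonviable cells. Peripheral blood counts were also taken.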

Series [11] is described as follows: 14-day rat pilot toxicology study. It is filed as in vivo. As to conditions: 30, 60, or 100 mg/kg.
For series [12], the target named is T1, JAK2V617F. Put plainly: Western blot pSTAT5, Ba/F3 JAK2V617F. It is filed as cell-based. To be noted: 50 nM–20 μM, 2 h. In general terms: Immunoblotting shows a protein as a band on a membrane.
The target in a further series is wild-type JAK2 (Homo sapiens, UniProt O60674). Nature of the series: Western blot pSTAT5, IL-3-stimulated Ba/F3 wild-type JAK2. It is filed as cell-based. To be noted: Ba/F3 wild-type JAK2, 50 and 200 nM.
wild-type JAK2, sequence (O60674 whole entry): as the sequence (O60674 whole entry V617F) above, with F617V counted along it
Series [13] addresses T1, JAK2V617F. Put plainly: Western blot pSTAT5, HEK293T JAK2V617F. It is filed as cell-based. To be noted: HEK293 cells expressing JAK2V617F, 1 h.
The next series has as its target JAK2 H538Q (Homo sapiens, UniProt O60674, H538Q). Nature of the series: Western blot pSTAT5, HEK293T JAK2 H538Q. It is filed as cell-based. As to conditions: HEK293 cells expressing JAK2 H538Q, 1 h.
A further series addresses JAK2 R564Q (Homo sapiens, UniProt O60674, R564Q). Nature of the series: Western blot pSTAT5, HEK293T JAK2 R564Q. Format: cell-based. To be noted: HEK293 cells expressing JAK2 R564Q, 1 h.
For a further series, the target named is JAK2Y931C (Homo sapiens, UniProt O60674, Y931C). Nature of the series: Western blot pSTAT5, HEK293T JAK2Y931C. It is filed as cell-based. As to conditions: HEK293 cells expressing JAK2Y931C, 1 h.
JAK2Y931C, sequence (O60674 whole entry Y931C): as the sequence (O60674 whole entry V617F) above, with F617V, Y931C counted along it

JAK3/JAK1 heterodimer, sequence (P23458 whole entry, one chain of several): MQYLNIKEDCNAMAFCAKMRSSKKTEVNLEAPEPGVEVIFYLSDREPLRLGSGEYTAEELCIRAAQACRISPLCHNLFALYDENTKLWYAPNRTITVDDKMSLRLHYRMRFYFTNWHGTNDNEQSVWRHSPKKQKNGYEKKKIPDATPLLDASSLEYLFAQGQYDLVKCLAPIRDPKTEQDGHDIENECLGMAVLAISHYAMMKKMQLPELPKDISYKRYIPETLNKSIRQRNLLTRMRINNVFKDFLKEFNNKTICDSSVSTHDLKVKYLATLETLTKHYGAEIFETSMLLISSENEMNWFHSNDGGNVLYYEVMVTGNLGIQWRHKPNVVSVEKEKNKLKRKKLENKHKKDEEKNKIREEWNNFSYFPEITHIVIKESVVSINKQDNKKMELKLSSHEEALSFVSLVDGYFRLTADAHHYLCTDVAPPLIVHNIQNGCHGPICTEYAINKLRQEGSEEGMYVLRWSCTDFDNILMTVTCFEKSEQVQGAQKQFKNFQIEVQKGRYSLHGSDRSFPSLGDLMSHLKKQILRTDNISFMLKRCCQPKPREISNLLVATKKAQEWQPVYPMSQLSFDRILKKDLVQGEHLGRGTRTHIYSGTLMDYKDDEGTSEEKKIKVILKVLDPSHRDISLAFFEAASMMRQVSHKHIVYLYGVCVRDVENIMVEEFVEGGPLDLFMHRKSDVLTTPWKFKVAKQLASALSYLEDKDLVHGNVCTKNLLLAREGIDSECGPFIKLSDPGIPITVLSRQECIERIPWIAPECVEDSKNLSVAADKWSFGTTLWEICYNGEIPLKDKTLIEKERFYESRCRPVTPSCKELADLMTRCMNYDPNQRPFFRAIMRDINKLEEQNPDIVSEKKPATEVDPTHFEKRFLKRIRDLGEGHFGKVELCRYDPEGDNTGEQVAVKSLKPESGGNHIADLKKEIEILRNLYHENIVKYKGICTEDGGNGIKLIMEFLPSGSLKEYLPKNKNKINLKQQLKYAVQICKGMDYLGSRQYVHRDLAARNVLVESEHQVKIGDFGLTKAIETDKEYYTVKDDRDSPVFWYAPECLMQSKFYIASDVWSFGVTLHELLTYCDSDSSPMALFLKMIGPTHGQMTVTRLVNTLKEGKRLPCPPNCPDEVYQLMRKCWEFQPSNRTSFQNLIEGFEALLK
JAK3/JAK1 heterodimer, sequence (P14784 27-551 partner, one chain of several): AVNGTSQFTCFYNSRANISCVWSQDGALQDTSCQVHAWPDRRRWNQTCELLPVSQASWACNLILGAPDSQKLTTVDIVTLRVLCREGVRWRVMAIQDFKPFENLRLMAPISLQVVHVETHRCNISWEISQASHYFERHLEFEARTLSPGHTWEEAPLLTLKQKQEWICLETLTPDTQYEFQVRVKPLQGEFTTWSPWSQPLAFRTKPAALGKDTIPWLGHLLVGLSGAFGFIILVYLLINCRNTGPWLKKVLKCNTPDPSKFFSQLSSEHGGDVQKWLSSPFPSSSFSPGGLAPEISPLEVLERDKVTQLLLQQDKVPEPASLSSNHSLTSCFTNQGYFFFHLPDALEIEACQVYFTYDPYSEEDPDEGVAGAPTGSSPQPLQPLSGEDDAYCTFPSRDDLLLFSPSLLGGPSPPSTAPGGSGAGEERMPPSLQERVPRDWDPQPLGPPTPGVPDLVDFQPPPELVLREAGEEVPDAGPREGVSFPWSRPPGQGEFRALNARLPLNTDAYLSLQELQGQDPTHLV
JAK3/JAK1 heterodimer, sequence (P31785 23-369 partner, one chain of several): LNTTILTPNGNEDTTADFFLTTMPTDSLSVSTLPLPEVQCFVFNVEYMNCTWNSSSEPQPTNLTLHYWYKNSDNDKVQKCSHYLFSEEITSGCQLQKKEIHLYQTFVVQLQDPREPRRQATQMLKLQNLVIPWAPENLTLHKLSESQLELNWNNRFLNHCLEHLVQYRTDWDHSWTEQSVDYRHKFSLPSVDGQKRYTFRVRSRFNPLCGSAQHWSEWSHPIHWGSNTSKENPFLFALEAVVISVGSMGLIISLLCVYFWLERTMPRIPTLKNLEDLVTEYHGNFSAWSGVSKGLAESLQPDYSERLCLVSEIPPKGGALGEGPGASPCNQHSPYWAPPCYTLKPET
JAK2 R564Q, sequence (O60674 whole entry R564Q): as the sequence (O60674 whole entry V617F) above, with R564Q, F617V counted along it
JAK2 H538Q, sequence (O60674 whole entry H538Q): as the sequence (O60674 whole entry V617F) above, with H538Q, F617V counted along it

For `Cc1cc(Nc2nc(N[C@@H](C)c3ncc(F)cn3)ncc2Cl)n[nH]1` [AZD1480, reference compound], the IC50 was 663 ± 74 nM at TEL-JAK1; 139 ± 47 nM against TEL-JAK2; 2550 ± 345 nM against TEL-JAK3; 19 ± 13 nM at JAK2V617F [1]; 181 ± 132 nM in [2]; 43 ± 1 nM in series [3].

On JAK2 [4], `Cc1cc(Nc2ccc3ncn([C@@H]4CCc5ccc(F)cc54)c3n2)[nH]n1.Cl.Cl` [Compound 1, 3-[(1R)-6-fluoro-2,3-dihydro-1H-inden-1-yl]-N-(3-methyl-1H-pyrazol-5-yl)-3H-imidazo[4,5-b]pyridin-5-amine dihydrochloride] yielded an IC50 of 2 nM. Also, the “Selectivity for JAK2 over JAK3, biochemical” value at JAK3 is listed as “fourfold”. On JAK3/JAK1 heterodimer, this compound showed an IC50 of 228 ± 76 nM. Further, in series [5], the “Change in cytotoxic T-cells, CD3+CD8a+, peripheral blood” value is given as −39 (P<0.05) %; the “Change in cytotoxic T-cells, CD3+CD8a+, spleen” value is reported as −42 (P<0.05) ^d %; the “Percentage of T-cytotoxic cells (peripheral blood and splenic)” value is listed as “statistically significant decrease”.

`Cc1cc(Nc2cc(CN3CCOCC3)c3nc(C)c(Cc4ccc(Cl)cc4F)n3n2)n[nH]1` [LY2784544, 3-(4-chloro-2-fluorobenzyl)-2-methyl-N-(5-methyl-1H-pyrazol-3-yl)-8-(morpholinomethyl)imidazo[1,2-b]pyridazin-6-amine]: the IC50 was found to be 45 ± 19 nM at JAK2 [6]; 942 ± 255 nM against JAK3/JAK1 heterodimer; 2900 ± 486 nM against TEL-JAK1; 191 ± 36 nM against TEL-JAK2; 4740 ± 738 nM against TEL-JAK3; 55 ± 4 nM in series [3]. For the same compound, the “Change in cytotoxic T-cells, CD3+CD8a+, peripheral blood” value in series [5] was “No change”. Moreover, in [5], the “Change in cytotoxic T-cells, CD3+CD8a+, spleen” value is “No change”. Further, in series [5], the “Percentage of T-cytotoxic cells (peripheral blood and splenic)” value is on record as “did not decrease”. In addition, the EC50 in [7] worked out at 113 ± 0.023 nM. Moreover, the “TEC50, plasma concentration to inhibit 50% of STAT5 phosphorylation” value in series [8] (30 min after oral dosing) is 699.0 ng/ml and 1.49 μM. In addition, the “Duration of statistically significant inhibition of STAT5 phosphorylation” value in [8] (single 40 mg/kg oral dose) is listed as “at least 2 h”; in series [8] (single 80 mg/kg oral dose), “at least 6 h”. Besides, the “TED50, dose to inhibit 50% of STAT5 phosphorylation” value in [8] (single oral dose, 30 min after dosing, ascitic tumor cells) turned out to be 12.7 mg/kg. The Spleen mass reduction entry in series [9] (20 mg/kg BID, 14 days) is on record as “about 20%”. Also, the “Decrease in GFP-positive Ba/F3-JAK2V617F cells” value in series [9] (20 mg/kg BID, 14 days, spleen) is on record as around 50%. Also, in [9] (20, 40 or 80 mg/kg, BID), the “Reduction of the number of Ba/F3 cells expressing JAK2V617F” value is reported as at least 50%. The “TED50 for tumor burden reduction” value in [9] (oral, twice daily, 14 days, Ba/F3-JAK2V617F-GFP cells in spleen) turned out to be 13.7 mg/kg. In addition, the “Percentage of Ba/F3-JAK2V617F-GFP-positive cells in spleen” value in series [10] (40 mg/kg (P=8 × 10^−4) and 80 mg/kg (P=8 × 10^−7) BID, 8 days) is given as “significantly reduced”. The “Effect on erythroid progenitor (CD71+/Ter119+) cells” value in [10] (5–80 mg/kg BID, 8 days) is on record as “no effect; also recorded: did not affect”. Besides, the “Effect on peripheral blood reticulocytes” value in series [10] (5–80 mg/kg BID, 8 days) was “no effect; also recorded: did not reduce”. Besides, the Effect on platelets result in series [10] was “no effect”. Also, the “Gastric- and intestine-related toxicity” value in series [11] is “No gastric- and intestine-related toxicity was observed”. For the same compound, the “Inhibition of STAT5 phosphorylation, western blot” value at JAK2V617F [12] is recorded as “potently inhibited”; at JAK2V617F [13], “effectively inhibited”; on JAK2 H538Q, “effectively inhibited”; on JAK2 R564Q, “effectively inhibited”; at JAK2Y931C it was “much less potency”. At wild-type JAK2, the “Inhibition of IL-3-stimulated STAT5 phosphorylation, western blot” value is on record as “marginal inhibition”.
